Tn7 DDE FP: inhibitors of Tn7 peptide binding to fibrin DD(E), primary screen, biochemical, fluorescence polarization, human fibrin, Tn7 probe; FP displacement of FITC-Tn7 peptide from fibrin DD(E); 0% = median of compound wells per plate; inhibition, % at 8.3 µM; hit rate 0.13% among 370,000; AID 720508, 2013;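 active means inhibition above the mean of compounds falling within the control limits plus 3 SD of them, cut at about 14% in these data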;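 further: 0% = plate median of compound wells and 100% = 10 µM Aha-Tn7 peptide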
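Assay system: Human fibrin DD(E) protein | Medium: Tris buffer with calcium and detergent, pH 7.8 | Reagent: 0.1 µM fluorescent Tn7 | Compound dosing: Single point at 8.3 µM | Times: 10 min preincubation, 3 h with tracer, room temperature | Detection: Fluorescence polarization of the labelled Tn7 tracer | Controls: Aha-Tn7 high control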
PLCb3 inh: human PLC-beta3 inhibitors, primary screen, biochemical, fluorescence; Purified PLC-beta3, fluorogenic substrate; inhibition, % at 12.2 µM; hit rate 0.18% among 370,000; AID 720704, 2013; in the data active means inhibition above about 11%;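 further: 0% = median of compound wells on plate and 100% = full blocker control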
Tn6 DDE FP: inhibitors of Tn6 peptide binding to fibrin DD(E), primary screen, biochemical, fluorescence polarization, human fibrin, Tn6 probe; Fibrinogen beta chain (Homo sapiens), P02675; Fibrin DD(E) TRITC-Tn6 fluorescence polarization displacement; inhibition, % at 8.3 µM; hit rate 0.21% among 370,000;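 active means inhibition above a per-campaign cutoff: mean of compounds within control limits plus 3 SD, cut at about 15% in these data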;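 further: 0% = median of all compound wells on the plate and 100% = blocking peptide control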
KLK7 zymogen act: proKLK7 zymogen activators, primary screen, biochemical, fluorescence intensity; hit rate 0.9% among 370,000; AID 652039, 2013; activation, % at 7 µM; Kallikrein-7 (Homo sapiens), P49862; purified proKLK7, EDANS-DABCYL substrate fluorescence; 100% is mature enzyme control, 0% vehicle;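 active means activation above the mean of all tested compounds plus 3 SD, computed per campaign excluding outliers beyond control limits, cut at about 13% in these data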
CendR NRP1 mod: modulators of CendR peptide binding to NRP-1, primary screen, biochemical, fluorescence polarization, uHTS | Neuropilin-1 (Homo sapiens), O14786 | FAM-RPARPAR peptide binding to NRP-1 | inhibition, % at 25 µM | hit rate 0.85% among 360,000 | AID 602438, 2012;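 active means inhibition or corrected inhibition above about 18%, plus a signal ratio from 0.5 to 1.5, limit read from the data, passing the limit was not always enough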
PLC-gamma1 inh: PLC-gamma1 enzyme inhibitors, primary screen, biochemical, fluorescence, purified enzyme; AID 720700, 2013; hit rate 0.84% among 370,000; 1-phosphatidylinositol 4,5-bisphosphate phosphodiesterase gamma-1 (Homo sapiens), P19174; fluorogenic substrate; inhibition, % at 12.2 µM; in the data active means inhibition above about 9.5%
Active calls of the source: *; i = inactive; . = no result shown. An excerpt weighted towards active compounds, which were near 3% of everything screened.

SMILES | Tn7 DDE FP | PLCb3 inh | Tn6 DDE FP | KLK7 zymogen act | CendR NRP1 mod | PLC-gamma1 inh
Cn1c(=O)c2cc(NC(=O)NCCc3ccccc3)ccc2n1Cc1cccc(C(F)(F)F)c1 | -1.7 | i | -3.7 | -22.0 | -8.9 | -375.8
O=C(c1cccc(C(F)(F)F)c1)N1CC[C@H]2[C@H](CCCN2Cc2ccc(F)cc2)C1 | 4.2 | 3.6 | 2.8 | 0.0 | . | -0.9
CCN(CCCNC(=O)CNC(=O)c1nn(-c2ccc(OC)cc2OC)c(=O)c2ccccc12)c1cccc(C)c1 | -3.0 | -25.4 | -24.5 | 1.1 | 25.1* | -17.8
O=C(NC1(C(F)(F)F)NC(=O)N(Cc2cccnc2)C1=O)c1ccccc1 (stereo unspecified) | 2.7 | 4.7 | -4.8 | -0.4 | -7.7 | 3.2
CC(C)(C)c1nnc(NC(=O)c2cc(-c3ccccc3)nc3ccccc23)s1 | 2.2 | -0.6 | -7.7 | -0.2 | 3.6 | 0.1
COc1ccccc1Nc1nc2ccc(C)cc2cc1C#N | -1.5 | -1.0 | 0.3 | -0.7 | 29.2* | -3.1
CC(=O)c1c(C)[nH]c(C(=O)OCC(=O)NCc2cccs2)c1C | -7.8 | -6.7 | -1.0 | -0.1 | 21.2* | -1.7
O=C(C1CCCN(S(=O)(=O)c2ccc([N+](=O)[O-])cc2)C1)N1CCN(Cc2ccccc2)CC1 (stereo unspecified) | -6.9 | 3.1 | 0.9 | -0.2 | . | 1.7
O=[N+]([O-])c1c(Nc2ccc(O)cc2)cc(Cl)c2nonc12 | -4.0 | 4.5 | 1.7 | 0.1 | 26.3* | 6.6
CCc1ccc(/C=C2\SC(=S)N(CCCC(=O)N(CCO)c3ccccc3)C2=O)cc1 | 0.5 | -0.5 | -12.4 | 0.9 | 27.9* | 1.2
COc1ccccc1Nc1nc2nonc2nc1N1CCC(C)CC1 | -1.7 | 3.7 | 5.0 | 0.2 | -5.0 | 1.5
C[C@H](O)[C@@H]1C(=O)N2CCc3c([nH]c4ccccc34)[C@@H]2C[C@@H]1N(C)C(=O)OCc1ccccc1 | -2.1 | -94.9 | -1.8 | 11.5 | . | -79.2
Cc1cccc(S(=O)(=O)NC(=O)C2(C)CCN2C(=O)CCc2ccccc2)c1 (stereo unspecified) | 0.3 | 2.4 | 1.9 | -0.6 | 27.1* | 1.3
CN(Cc1nc(-c2cccnc2)no1)S(=O)(=O)c1ccc(Br)cc1 | 7.5 | 0.5 | -2.9 | 0.3 | 3.4 | 2.6
Cc1csc(NC(=O)c2oc3ccccc3c2C)n1 | 7.4 | -37.9 | 1.1 | 0.6 | 11.3 | -40.2
Cc1cc(C)cc(C(=O)OCCN2CCN(C3CN(Cc4cn(Cc5ccc([N+](=O)[O-])cc5)nn4)S(=O)(=O)C3)CC2)c1 (stereo unspecified) | 0.7 | -5.5 | -3.3 | 0.6 | . | -4.3
O=C(Nc1ccccc1N1CCCC1)c1ccc(Br)o1 | -7.3 | -17.9 | -4.0 | -0.4 | -14.7 | -12.3
CC(C)(C)CC(=O)Nc1ccc(C(N)=O)cc1 | 0.3 | -2.1 | 0.2 | 0.3 | 26.5* | 3.4
NC(=O)C1CCCN(C(=O)c2ccc3nc(Cc4cccc(Cl)c4)oc3c2)C1 (stereo unspecified) | 3.9 | -5.7 | 3.9 | -0.1 | 27.1* | 2.9
COc1ccc(C(=O)/C=C2/C(=O)Nc3ccccc32)cc1OC | 0.0 | -5.2 | 4.9 | 0.2 | 38.9* | -2.7
COC(=O)c1c(Cl)c2n3ccccc3c(C)c(-c3ccccc3)c-2c1C(=O)OC | -5.3 | -117.5 | 4.0 | 0.9 | 38.5* | -102.2
CCn1c(SCC(=O)c2ccc(-c3ccccc3)cc2)nnc1-c1ccccc1OC | -4.7 | -4.6 | -3.1 | -0.2 | . | 0.6
CCCN(CCC)S(=O)(=O)c1ccc(C(=O)Nc2nnc(-c3cc(OC)cc(OC)c3)o2)cc1 | . | . | . | . | 24.7* | .
Cc1cccc(NC(=O)Nc2cnccn2)c1C | 4.1 | -5.8 | -4.0 | 0.0 | 20.2* | 3.9
Cc1ccc2nc(N3CCN(c4ccccc4)CC3)c(C=O)c(=O)n2c1 | -2.4 | -6.1 | -2.0 | 0.6 | 5.2 | -8.7
SMILES | Tn7 DDE FP | PLCb3 inh | Tn6 DDE FP | KLK7 zymogen act | CendR NRP1 mod | PLC-gamma1 inh
CCOC(=O)CSc1c(-c2cccs2)[nH]c2ccccc12 | -4.9 | -2.0 | -10.5 | 0.0 | 24.8* | 0.5
COc1ccc2c(c1)CNC2CS(=O)(=O)NCC(C)C (stereo unspecified) | -12.2 | -44.3 | 3.7 | -3.3 | . | -33.2
COc1ccc(CC(=O)OCc2csc(CC(=O)Nc3ccc(C)cc3)n2)cc1 | -9.4 | 1.4 | 1.1 | -0.6 | -7.5 | 1.6
Cc1cccc(/C=N\Nc2nnc(-c3ccccc3)c(=O)[nH]2)c1 | 7.5 | -2.9 | -1.9 | 0.0 | -1.6 | -4.8
O=C(Nc1nnc(Cc2ccccc2)s1)Nc1ccccc1F | -8.6 | 0.3 | 5.5 | -0.2 | 3.6 | 12.0*
Fc1ccccc1/C=N/Nc1ncnc2nc[nH]c12 | -1.0 | 6.2 | 4.2 | -0.9 | -2.4 | 9.8*
CCCOc1ccc(-c2c(C(=O)N/N=C/c3ccc(OCC)cc3)nnn2-c2nonc2N)cc1 | -8.2 | 0.0 | -1.1 | -400.8 | 4.5 | 2.6
CCCCN(C)S(=O)(=O)c1ccc(C(=O)Nc2nnc(C3=COCCO3)o2)cc1 | -5.5 | 1.3 | -2.2 | 0.0 | 29.5* | -1.3
O=C(CCC1CCCN(C(=O)C2CCCC2)C1)NCc1ccc(F)c(F)c1 (stereo unspecified) | 0.8 | 2.1 | -3.1 | 0.8 | -12.3 | 0.3
CCOc1ccc(S(=O)(=O)NNC(=O)c2cc3ccccc3o2)cc1 | 0.8 | 1.2 | 2.9 | -0.2 | 43.0* | 0.4
CCCCOCCCNC(=O)C[C@H]1C(=O)N(Cc2ccc(OC)cc2)C2=CCCCC[C@@]21C(=O)OC | -0.8 | -4.6 | -2.9 | -0.5 | . | -0.9
O=S(=O)(c1ccc(Br)s1)N1CCC(c2nc3ccccc3o2)CC1 | 5.8 | 0.7 | 3.5 | 0.1 | . | 0.2
c1coc(CSSCc2ccco2)c1 | 5.0 | -17.9 | -6.0 | -0.2 | -7.3 | 13.1*
CC1(C)CC(CCNC(=O)CCl)(c2ccccc2)CCO1 (stereo unspecified) | -4.9 | -61.7 | 2.2 | -0.1 | 26.2* | 3.5
Cc1cc2c(=O)n(C)c(SCC(=O)Nc3cccc(O)c3)nc2s1 | 1.7 | -1.6 | 4.1 | 0.4 | 2.1 | 1.7

Compound activity from PubChem.
